Data from ChEMBL document CHEMBL2407049, “Cyclopeptide alkaloids: stereochemistry and synthesis of the precursors of discarines C and D and myrianthine A” (2013).

Columns and labels:
Candida tropicalis = assay: Antifungal activity against Candida tropicalis ATCC 750 assessed as concentration required to inhibit fungal growth after 24 hrs by TLC assay; format: functional
Summary of the method: (§1)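 Direct TLC bioautography: compound amounts from 50 to 1.56 μg applied to precoated TLC plates, overlaid with Mueller Hinton or Sabouraud agar inoculated with microorganism suspension (10⁵ cfu mL⁻¹). Plates incubated 24 h at 37 °C, then stained with aqueous 2,3,5-triphenyltetrazolium chloride (1 mg mL⁻¹). The lowest amount giving an inhibition zone was recorded; <50 μg counted active. Triplicate.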

Escherichia coli = assay: Antibacterial activity against Escherichia coli ATCC 11103 assessed as concentration required to inhibit bacterial growth after 24 hrs by TLC assay; format: functional; summary of the method: as §1
[1] = system: Staphylococcus epidermidis; assay: Antibacterial activity against Staphylococcus epidermidis ATCC 12228 assessed as concentration required to inhibit bacterial growth after 24 hrs by TLC assay; format: functional; summary of the method: as §1
Saccharomyces cerevisiae = assay: Antifungal activity against Saccharomyces cerevisiae ATCC 2601 assessed as concentration required to inhibit fungal growth after 24 hrs by TLC assay; format: functional; summary of the method: as §1
Kocuria rhizophila = assay: Antibacterial activity against Micrococcus luteus ATCC 9341 assessed as concentration required to inhibit bacterial growth after 24 hrs by TLC assay; format: functional; summary of the method: as §1
Staphylococcus aureus = assay: Antibacterial activity against Staphylococcus aureus ATCC 6538p assessed as concentration required to inhibit bacterial growth after 24 hrs by TLC assay; format: functional; summary of the method: as §1
Candida albicans = assay: Antifungal activity against Candida albicans ATCC 10231 assessed as concentration required to inhibit fungal growth after 24 hrs by TLC assay; format: functional; summary of the method: as §1
Candida dubliniensis = assay: Antifungal activity against Candida dubliniensis SM 26 clinical isolate assessed as concentration required to inhibit fungal growth after 24 hrs by TLC assay; format: functional; summary of the method: as §1
[2] = Antibacterial activity against Salmonella Setubal ATCC 19196 assessed as concentration required to inhibit bacterial growth after 24 hrs by TLC assay; format: functional, Salmonella enterica subsp. enterica serovar Setubal; summary of the method: as §1
Klebsiella pneumoniae = assay: Antibacterial activity against Klebsiella pneumoniae ATCC 10031 assessed as concentration required to inhibit bacterial growth after 24 hrs by TLC assay; format: functional; summary of the method: as §1
Cryptococcus neoformans = assay: Antifungal activity against Cryptococcus neoformans ATCC 28952 assessed as concentration required to inhibit fungal growth after 24 hrs by TLC assay; format: functional; summary of the method: as §1

Row | SMILES | Activity (Candida tropicalis) [µg] | Activity (Escherichia coli) [µg] | Activity [1] [µg] | Activity (Saccharomyces cerevisiae) [µg] | Activity (Kocuria rhizophila) [µg] | Activity (Staphylococcus aureus) [µg] | Activity (Candida albicans) [µg] | Activity (Candida dubliniensis) [µg] | Activity [2] [µg] | Activity (Klebsiella pneumoniae) [µg] | Activity (Cryptococcus neoformans) [µg]
1 | CC(C)C[C@@H](C(=O)N[C@@H]1C(=O)N[C@@H](Cc2ccccc2)C(=O)N/C=C\c2ccc(cc2)O[C@H]1c1ccccc1)N(C)C | >50 | >50 | >50 | >50 | >50 | >50 | >50 | >50 | >50 | >50 | >50
2 | COC(=O)[C@H](Cc1ccccc1)NC(=O)[C@@H](NC(=O)[C@@H](N)CC(C)C)[C@H](O)c1ccccc1 | <50 | 1.5 | >50 | <50 | <50 | <50 | <50 | <50 | <50 | <50 | <50
3 | COC(=O)[C@H](CC(C)C)NC(=O)[C@H](NC(=O)[C@H](CC(C)C)N(C)C)[C@H](Oc1ccc(C=O)cc1)c1ccccc1 (mixture of isomers) | <50 | <50 | <50 | <50 | <50 | <50 | <50 | <50 | <50 | <50 | <50
4 | COC(=O)[C@H](CC(C)C)NC(=O)[C@H]([C@@H](Oc1ccc(C=O)cc1)c1ccccc1)N1CN(C)[C@@H](CC(C)C)C1=O (mixture of isomers) | <50 | <50 | <50 | <50 | <50 | <50 | <50 | <50 | <50 | <50 | <50
5 | COC(=O)[C@H](Cc1ccccc1)NC(=O)[C@H](NC(=O)[C@H](CC(C)C)N(C)C)[C@@H](O)c1ccccc1 | <50 | <50 | <50 | <50 | <50 | <50 | <50 | <50 | <50 | <50 | <50
6 | COC(=O)[C@H](CC(C)C)NC(=O)[C@H](NC(=O)[C@H](CC(C)C)NC(=O)OCc1ccccc1)[C@@H](O)c1ccccc1 (mixture of isomers) | <50 | <50 | <50 | <50 | <50 | <50 | <50 | <50 | <50 | <50 | <50
7 | COC(=O)[C@H](Cc1ccccc1)NC(=O)[C@H](NC(=O)[C@@H](N)CC(C)C)[C@@H](O)c1ccccc1 (mixture of isomers) | <50 | 12.5 | 3.1 | <50 | <50 | <50 | <50 | <50 | <50 | <50 | <50
8 | CC[C@H](C)[C@H](NC(=O)[C@H](NC(=O)[C@@H](N)CC(C)C)[C@@H](O)c1ccccc1)C(=O)OC | <50 | <50 | <50 | <50 | <50 | <50 | <50 | <50 | <50 | <50 | <50
9 | COC(=O)[C@H](CC(C)C)NC(=O)[C@@H]([C@@H](O)c1ccccc1)N1CN(C)[C@@H](CC(C)C)C1=O (mixture of isomers) | <50 | <50 | <50 | <50 | <50 | <50 | <50 | <50 | <50 | <50 | <50
10 | COC(=O)[C@H](CC(C)C)NC(=O)[C@H](NC(=O)[C@H](CC(C)C)N(C)C)[C@@H](O)c1ccccc1 (mixture of isomers) | <50 | <50 | <50 | <50 | <50 | <50 | <50 | <50 | <50 | <50 | <50
11 | COC(=O)[C@H](Cc1ccccc1)NC(=O)[C@H]([C@H](O)c1ccccc1)N1CN(C)[C@@H](CC(C)C)C1=O | <50 | >50 | 50 | <50 | <50 | <50 | <50 | <50 | 25 | 50 | <50
12 | CC(C)C[C@@H]1NC(=O)[C@@H](NC(=O)[C@H](CC(C)C)N(C)C)[C@H](c2ccccc2)Oc2ccc(cc2)/C=C\NC1=O (mixture of isomers) | >50 | >50 | >50 | >50 | >50 | >50 | >50 | >50 | >50 | >50 | >50
13 | CC[C@H](C)[C@H](NC(=O)[C@@H]([C@@H](O)c1ccccc1)N1CN(C)[C@@H](CC(C)C)C1=O)C(=O)OC (mixture of isomers) | <50 | <50 | <50 | <50 | <50 | <50 | <50 | <50 | <50 | <50 | <50
14 | COC(=O)[C@H](CC(C)C)NC(=O)[C@H](NC(=O)[C@@H](N)CC(C)C)[C@@H](O)c1ccccc1 | <50 | <50 | <50 | <50 | <50 | <50 | <50 | <50 | <50 | <50 | <50
15 | CC[C@H](C)[C@H](NC(=O)[C@H](NC(=O)[C@H](CC(C)C)N(C)C)[C@@H](O)c1ccccc1)C(=O)OC (mixture of isomers) | <50 | <50 | <50 | <50 | <50 | <50 | <50 | <50 | <50 | <50 | <50
